Measured values taken from ChEMBL document CHEMBL3612040, “Discovery of Selective Small Molecule Inhibitors of Monoacylglycerol Acyltransferase 3” (J Med Chem, 2015).

Assays:
[1] = Apparent permeability in RRCK cells; assay type: ADME, cell-based, Canis lupus familiaris, MDCKII-LE; conditions: dog, MDCK
[2] = Intrinsic clearance in human liver microsomes; assay type: ADME; conditions: read-out: CLH
[3] = Lipophilicity, logD of the compound at pH 7.4; assay type: physicochemical; conditions: buffer
Summary of the method: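 Shake-flask octanol:water partition at pH 7.4, with MS analysis of samples.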

CYP2C9 = CYP2C9 (Homo sapiens, UniProt P11712); assay: Inhibition of CYP2C9 (unknown origin) at 3 uM; assay type: ADME
Sequence of CYP2C9 (P11712 whole entry): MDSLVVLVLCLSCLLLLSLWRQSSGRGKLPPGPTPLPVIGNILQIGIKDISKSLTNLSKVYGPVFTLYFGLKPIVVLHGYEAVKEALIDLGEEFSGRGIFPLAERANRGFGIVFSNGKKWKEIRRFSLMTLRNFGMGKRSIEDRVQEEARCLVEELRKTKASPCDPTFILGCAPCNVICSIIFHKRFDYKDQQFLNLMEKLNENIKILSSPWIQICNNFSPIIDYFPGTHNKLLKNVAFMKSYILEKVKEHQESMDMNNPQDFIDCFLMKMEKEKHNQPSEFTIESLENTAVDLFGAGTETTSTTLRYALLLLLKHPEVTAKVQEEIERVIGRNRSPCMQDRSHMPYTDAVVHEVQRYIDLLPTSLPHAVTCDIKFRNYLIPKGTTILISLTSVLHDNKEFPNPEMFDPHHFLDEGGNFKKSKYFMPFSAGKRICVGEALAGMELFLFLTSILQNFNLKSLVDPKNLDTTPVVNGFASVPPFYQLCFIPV

CYP2C8 = target: T1, CYP2C8 (Homo sapiens, UniProt P10632); assay: Inhibition of CYP2C8 (unknown origin) at 3 uM; assay type: ADME
T1 sequence (P10632 whole entry): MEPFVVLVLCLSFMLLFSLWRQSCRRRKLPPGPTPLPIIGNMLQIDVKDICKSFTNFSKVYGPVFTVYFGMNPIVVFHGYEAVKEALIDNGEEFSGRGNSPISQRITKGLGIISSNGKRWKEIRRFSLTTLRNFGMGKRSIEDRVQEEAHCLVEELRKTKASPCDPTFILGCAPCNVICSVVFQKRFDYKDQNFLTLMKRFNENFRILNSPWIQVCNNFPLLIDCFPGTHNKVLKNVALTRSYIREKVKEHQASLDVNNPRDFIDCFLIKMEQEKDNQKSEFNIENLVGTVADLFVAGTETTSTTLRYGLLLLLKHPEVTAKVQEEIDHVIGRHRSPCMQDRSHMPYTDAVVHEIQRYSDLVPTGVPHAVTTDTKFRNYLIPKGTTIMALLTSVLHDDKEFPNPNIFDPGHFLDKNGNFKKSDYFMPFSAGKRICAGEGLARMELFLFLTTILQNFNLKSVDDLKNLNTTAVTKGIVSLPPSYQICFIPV

Hepatocyte = assay: Drug metabolism in human hepatocytes assessed as compound oxidation; assay type: ADME, cell-based
Cytochrome P450 2C9 = Cytochrome P450 2C9 (Homo sapiens, UniProt P11712); assay: Drug metabolism in human hepatocytes assessed as CYP2C9-mediated compound oxidation; assay type: ADME, cell-based, Hepatocyte
Sequence of Cytochrome P450 2C9 (P11712 whole entry): as the sequence (P11712 whole entry) above

Papp [1] | microsomal CLint [2] | logD [3] | inhibition at 3 µM (CYP2C9) | inhibition at 3 µM (CYP2C8) | Stability (Hepatocyte) | Drug metabolism (Hepatocyte) | Drug metabolism (Cytochrome P450 2C9) | Compound
6 ×10⁻⁶ cm/s | 13 µL/min/mg | 2.5 | 95% | 62% | – | – | – | COc1cccc(CC(=O)N2Cc3ccc(S(=O)(=O)Nc4cnn(-c5ccc(F)cc5)n4)cc3C2)c1
5 ×10⁻⁶ cm/s | < 8 µL/min/mg | 0.9 | – | – | Stable | – | – | COc1cccc(CC(=O)N2Cc3ccc(S(=O)(=O)Nc4cnn(C5CCOCC5)n4)cc3C2)c1
15 ×10⁻⁶ cm/s | 273 µL/min/mg | 2.3 | 88% | 48% | – | metabolite_detected | metabolite_detected | COc1cccc(CC(=O)N2Cc3ccc(S(=O)(=O)Nc4cnn(-c5ccccc5)n4)cc3C2)c1
4 ×10⁻⁶ cm/s | > 320 µL/min/mg | 3.9 | – | – | – | – | – | COc1cccc(CC(=O)N2Cc3ccc(S(=O)(=O)N(C)CCc4cccc(F)c4)cc3C2)c1
7 ×10⁻⁶ cm/s | < 8 µL/min/mg | 1.5 | – | – | – | – | – | COc1cccc(CC(=O)N2Cc3ccc(S(=O)(=O)Nc4cnn(C5CC(F)(F)C5)n4)cc3C2)c1
